Source: ChEMBL document CHEMBL2375313, “Synthesis, in vitro antitumor evaluation and DNA-binding study of novel tetrahydroquinolines and some derived tricyclic and tetracyclic ring systems” (Eur J Med Chem, 2013)

What was measured:
Format in all cases: functional
[1] = test system: HT-29; assay: Cytotoxicity against human HT-29 cells assessed as growth inhibition at 10 uM after 48 hrs by sulphorhodamine B assay; details: HT-29, 48 h, read-out: GI
In short: (§1)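 NCI-60 one-dose screen per the NCI Drug Evaluation Branch protocol. Cells given a single 10 µM concentration with 48 h continuous exposure. Growth estimated by sulphorhodamine B protein assay. Result expressed as percentage growth inhibition relative to untreated growth.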

[2] = test system: ACHN; assay: Cytotoxicity against human ACHN cells assessed as growth inhibition at 10 uM after 48 hrs by sulphorhodamine B assay; details: read-out: GI; in short: as §1
[3] = test system: T47D; assay: Cytotoxicity against human T47D cells assessed as growth inhibition at 10 uM after 48 hrs by sulphorhodamine B assay; details: read-out: GI; in short: as §1
[4] = test system: SK-OV-3; assay: Cytotoxicity against human SKOV3 cells assessed as growth inhibition at 10 uM after 48 hrs by sulphorhodamine B assay; details: SK-OV-3, 48 h, read-out: GI; in short: as §1
[5] = test system: SK-MEL-5; assay: Cytotoxicity against human SK-MEL-5 cells assessed as growth inhibition at 10 uM after 48 hrs by sulphorhodamine B assay; details: SK-MEL-5, 48 h, read-out: GI; in short: as §1
[6] = test system: NCI-H522; assay: Cytotoxicity against human NCI-H522 cells assessed as growth inhibition at 10 uM after 48 hrs by sulphorhodamine B assay; details: NCI-H522, 48 h, read-out: GI; in short: as §1
[7] = test system: CAKI-1; assay: Cytotoxicity against human Caki1 cells assessed as growth inhibition at 10 uM after 48 hrs by sulphorhodamine B assay; details: CAKI-1, 48 h, read-out: GI; in short: as §1
[8] = test system: K562; assay: Cytotoxicity against human K562 cells assessed as growth inhibition at 10 uM after 48 hrs by sulphorhodamine B assay; details: K562, 48 h, read-out: GI; in short: as §1
[9] = test system: IGROV-1; assay: Cytotoxicity against human IGROV1 cells assessed as growth inhibition at 10 uM after 48 hrs by sulphorhodamine B assay; details: IGROV-1, 48 h, read-out: GI; in short: as §1
[10] = test system: LOX IMVI; assay: Cytotoxicity against human LOXIMVI cells assessed as growth inhibition at 10 uM after 48 hrs by sulphorhodamine B assay; details: read-out: GI; in short: as §1
[11] = test system: HL-60(TB); assay: Cytotoxicity against human HL-60(TB) cells assessed as growth inhibition at 10 uM after 48 hrs by sulphorhodamine B assay; details: HL-60, 48 h, read-out: GI
In short: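 NCI-60 one-dose primary screen run to the Drug Evaluation Branch protocol. Cells are exposed to a single 10 µM concentration for 48 h continuously, and growth is read by SRB protein assay. Data are reported as percent growth of treated cells, expressed as % growth inhibition.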

[12] = test system: NCI/ADR-RES; assay: Cytotoxicity against human NCI/ADR-RES cells assessed as growth inhibition at 10 uM after 48 hrs by sulphorhodamine B assay; details: read-out: GI; in short: as §1
[13] = test system: RPMI-8226; assay: Cytotoxicity against human RPMI8226 cells assessed as growth inhibition at 10 uM after 48 hrs by sulphorhodamine B assay; details: RPMI-8226, 48 h, read-out: GI; in short: as §1
[14] = test system: SNB-75; assay: Cytotoxicity against human SNB75 cells assessed as growth inhibition at 10 uM after 48 hrs by sulphorhodamine B assay; details: SNB-75, 48 h, read-out: GI; in short: as §1
[15] = test system: UACC-62; assay: Cytotoxicity against human UACC62 cells assessed as growth inhibition at 10 uM after 48 hrs by sulphorhodamine B assay; details: UACC-62, 48 h, read-out: GI; in short: as §1
[16] = test system: OVCAR-5; assay: Cytotoxicity against human OVCAR5 cells assessed as growth inhibition at 10 uM after 48 hrs by sulphorhodamine B assay; details: OVCAR-5, 48 h, read-out: GI; in short: as §1
[17] = test system: HOP-92; assay: Cytotoxicity against human HOP92 cells assessed as growth inhibition at 10 uM after 48 hrs by sulphorhodamine B assay; details: HOP-92, 48 h, read-out: GI; in short: as §1
[18] = test system: NCI-H23; assay: Cytotoxicity against human NCI-H23 cells assessed as growth inhibition at 10 uM after 48 hrs by sulphorhodamine B assay; details: NCI-H23, 48 h, read-out: GI; in short: as §1
[19] = test system: OVCAR-4; assay: Cytotoxicity against human OVCAR4 cells assessed as growth inhibition at 10 uM after 48 hrs by sulphorhodamine B assay; details: OVCAR-4, 48 h, read-out: GI; in short: as §1
[20] = test system: SR; assay: Cytotoxicity against human SR cells assessed as growth inhibition at 10 uM after 48 hrs by sulphorhodamine B assay; details: read-out: GI; in short: as §1
[21] = test system: CCRF-CEM; assay: Cytotoxicity against human CCRF-CEM cells assessed as growth inhibition at 10 uM after 48 hrs by sulphorhodamine B assay; details: read-out: GI; in short: as §1
[22] = test system: M14; assay: Cytotoxicity against human M14 cells assessed as growth inhibition at 10 uM after 48 hrs by sulphorhodamine B assay; details: M14, 48 h, read-out: GI; in short: as §1
[23] = test system: SF-268; assay: Cytotoxicity against human SF268 cells assessed as growth inhibition at 10 uM after 48 hrs by sulphorhodamine B assay; details: SF-268, 48 h, read-out: GI; in short: as §1
[24] = test system: A549; assay: Cytotoxicity against human A549 cells assessed as growth inhibition at 10 uM after 48 hrs by sulphorhodamine B assay; details: A549, 48 h, read-out: GI; in short: as §1
[25] = test system: MDA-MB-468; assay: Cytotoxicity against human MDA-MB-468 cells assessed as growth inhibition at 10 uM after 48 hrs by sulphorhodamine B assay; details: MDA-MB-468, 48 h, read-out: GI; in short: as §1
[26] = test system: HCT-116; assay: Cytotoxicity against human HCT116 cells assessed as growth inhibition at 10 uM after 48 hrs by sulphorhodamine B assay; details: HCT-116, 48 h, read-out: GI; in short: as §1
[27] = test system: DU-145; assay: Cytotoxicity against human DU145 cells assessed as growth inhibition at 10 uM after 48 hrs by sulphorhodamine B assay; details: DU-145, 48 h, read-out: GI; in short: as §1
[28] = test system: MCF7; assay: Cytotoxicity against human MCF7 cells assessed as growth inhibition at 10 uM after 48 hrs by sulphorhodamine B assay; details: MCF7, 48 h, read-out: GI; in short: as §1
[29] = test system: MDA-MB-435; assay: Cytotoxicity against human MDA-MB-435 cells assessed as growth inhibition at 10 uM after 48 hrs by sulphorhodamine B assay; details: MDA-MB-435, 48 h, read-out: GI; in short: as §1
[30] = test system: MOLT-4; assay: Cytotoxicity against human MOLT4 cells assessed as growth inhibition at 10 uM after 48 hrs by sulphorhodamine B assay; details: MOLT-4, 48 h, read-out: GI; in short: as §1
[31] = test system: Hs-578T; assay: Cytotoxicity against human Hs578T cells assessed as growth inhibition at 10 uM after 48 hrs by sulphorhodamine B assay; details: read-out: GI; in short: as §1
[32] = test system: SF-295; assay: Cytotoxicity against human SF295 cells assessed as growth inhibition at 10 uM after 48 hrs by sulphorhodamine B assay; details: SF-295, 48 h, read-out: GI; in short: as §1
[33] = test system: SNB-19; assay: Cytotoxicity against human SNB19 cells assessed as growth inhibition at 10 uM after 48 hrs by sulphorhodamine B assay; details: SNB-19, 48 h, read-out: GI; in short: as §1
[34] = test system: RXF 393; assay: Cytotoxicity against human RXF393 cells assessed as growth inhibition at 10 uM after 48 hrs by sulphorhodamine B assay; details: RXF 393, 48 h, read-out: GI; in short: as §1
[35] = test system: SK-MEL-2; assay: Cytotoxicity against human SK-MEL-2 cells assessed as growth inhibition at 10 uM after 48 hrs by sulphorhodamine B assay; details: SK-MEL-2, 48 h, read-out: GI; in short: as §1
[36] = test system: U-251; assay: Cytotoxicity against human U251 cells assessed as growth inhibition at 10 uM after 48 hrs by sulphorhodamine B assay; details: U-251, 48 h, read-out: GI; in short: as §1
[37] = test system: HCT-15; assay: Cytotoxicity against human HCT15 cells assessed as growth inhibition at 10 uM after 48 hrs by sulphorhodamine B assay; details: HCT-15, 48 h, read-out: GI; in short: as §1
[38] = test system: A498; assay: Cytotoxicity against human A498 cells assessed as growth inhibition at 10 uM after 48 hrs by sulphorhodamine B assay; details: A498, 48 h, read-out: GI; in short: as §1
[39] = test system: PC-3; assay: Cytotoxicity against human PC3 cells assessed as growth inhibition at 10 uM after 48 hrs by sulphorhodamine B assay; details: PC-3, 48 h, read-out: GI; in short: as §1
[40] = Cytotoxicity against human EKVX cells assessed as growth inhibition at 10 uM after 48 hrs by sulphorhodamine B assay; details: read-out: GI; in short: as §1
[41] = test system: UO-31; assay: Cytotoxicity against human UO31 cells assessed as growth inhibition at 10 uM after 48 hrs by sulphorhodamine B assay; details: UO-31, 48 h, read-out: GI; in short: as §1

## CC1CCCc2c1nc1[nH]c(=O)nc(N)c1c2-c1ccc(Cl)cc1 (stereo unspecified)
[1]
  inhibition of growth at 10 µM: < 10%
[2]
  inhibition of growth at 10 µM: < 10%
[3]
  inhibition of growth at 10 µM: 29.5%
[4]
  inhibition of growth at 10 µM: < 10%
[5]
  inhibition of growth at 10 µM: < 10%
[6]
  inhibition of growth at 10 µM: 12.9%
[7]
  inhibition of growth at 10 µM: < 10%
[8]
  inhibition of growth at 10 µM: 36.4%
[9]
  inhibition of growth at 10 µM: < 10%
[10]
  inhibition of growth at 10 µM: < 10%
[11]
  inhibition of growth at 10 µM: 24.6%
[12]
  inhibition of growth at 10 µM: < 10%
[13]
  inhibition of growth at 10 µM: 23%
[14]
  inhibition of growth at 10 µM: 11%
[15]
  inhibition of growth at 10 µM: 25.4%
[16]
  inhibition of growth at 10 µM: < 10%
[17]
  inhibition of growth at 10 µM: 27.7%
[18]
  inhibition of growth at 10 µM: 10%
[19]
  inhibition of growth at 10 µM: 13.6%
[20]
  inhibition of growth at 10 µM: < 10%
[21]
  inhibition of growth at 10 µM: < 10%
[22]
  inhibition of growth at 10 µM: < 10%
[23]
  inhibition of growth at 10 µM: < 10%
[24]
  inhibition of growth at 10 µM: 11.5%
[25]
  inhibition of growth at 10 µM: 10%
[26]
  inhibition of growth at 10 µM: 14%
[27]
  inhibition of growth at 10 µM: 14%
[28]
  inhibition of growth at 10 µM: < 10%
[29]
  inhibition of growth at 10 µM: < 10%
[30]
  inhibition of growth at 10 µM: < 10%
[31]
  inhibition of growth at 10 µM: 19.4%
[32]
  inhibition of growth at 10 µM: < 10%
[33]
  inhibition of growth at 10 µM: 16.6%
[34]
  inhibition of growth at 10 µM: < 10%
[35]
  inhibition of growth at 10 µM: < 10%
[36]
  inhibition of growth at 10 µM: 10.2%
[37]
  inhibition of growth at 10 µM: 10%
[38]
  inhibition of growth at 10 µM: < 10%
[39]
  inhibition of growth at 10 µM: 12.7%
[40]
  inhibition of growth at 10 µM: < 10%
[41]
  inhibition of growth at 10 µM: 10%
